The species named for the experiment is Rattus norvegicus. The experiment can be described thus: Pressor activity in rat relative to angiotensin-2. In kind it is functional. The essentials:
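Male rats, anesthetized with pentobarbital, nephrectomized and treated with pentolinium; blood pressure rise recorded after dosing. Peptides dissolved in normal saline with 0.1% polyvinylpyrrolidone, held in siliconized glass containers. Activity expressed relative to [Asn1,Val5]angiotensin II set at 100.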

Starred links: 1 amine or outer side, 2 acyl side, 3 side chain; linkers in the order of their positions; H or OH if unused. Non-standard residues stand in square brackets, D forms with d. Residues, ends and D or L forms follow the SMILES beside them. X4 = O=C([C@H](Cc1cc[nH]n1)N[*:1])[*:2]; 2Thi = N[C@@H](Cc1cccs1)C(=O)O; Orn = NCCC[C@H](N)C(=O)O

`CC[C@H](C)[C@H](NC(=O)[C@H](Cc1ccc(O)cc1)NC(=O)[C@@H](NC(=O)[C@H](CCCN=C(N)N)NC(=O)[C@@H](N)CC(=O)O)C(C)C)C(=O)N[C@@H](Cc1c[nH]cn1)C(=O)N1CCC[C@H]1C(=O)N[C@@H](Cc1ccccc1)C(=O)O` displayed an Activity of 4%.
For `CC[C@H](C)[C@H](NC(=O)[C@H](Cc1ccc(O)cc1)NC(=O)[C@@H](NC(=O)[C@H](CCCN=C(N)N)NC(=O)[C@@H](N)CC(=O)O)C(C)C)C(=O)N[C@@H](Cc1cncn1C)C(=O)N1CCC[C@H]1C(=O)N[C@@H](Cc1ccccc1)C(=O)O`, the Activity worked out at 0.05%.
The compound `CC[C@H](C)[C@H](NC(=O)[C@H](Cc1ccc(O)cc1)NC(=O)[C@@H](NC(=O)[C@H](CCCN=C(N)N)NC(=O)[C@@H](N)CC(=O)O)C(C)C)C(=O)N[C@@H](Cc1cn(C)cn1)C(=O)N1CCC[C@H]1C(=O)N[C@@H](Cc1ccccc1)C(=O)O` displayed an Activity of 5%.
For `CC[C@H](C)[C@H](NC(=O)[C@H](Cc1ccc(O)cc1)NC(=O)[C@@H](NC(=O)[C@H](CCCNC(=N)N)NC(=O)[C@@H](N)CC(=O)O)C(C)C)C(=O)N[C@@H](Cc1cccs1)C(=O)N1CCC[C@H]1C(=O)N[C@@H](Cc1ccccc1)C(=O)O` (H-DRVYI[2Thi]PF-OH), the Activity is reported as 10%.
Compound `CC[C@H](C)[C@H](NC(=O)[C@H](Cc1ccc(O)cc1)NC(=O)[C@@H](NC(=O)[C@H](CCCNC(=N)N)NC(=O)[C@@H](N)CC(=O)O)C(C)C)C(=O)N[C@@H](CCCN)C(=O)N1CCC[C@H]1C(=O)N[C@@H](Cc1ccccc1)C(=O)O` (H-DRVYI[Orn]PF-OH) displayed an Activity of 0.03%.
`CC[C@H](C)[C@H](NC(=O)[C@H](Cc1ccc(O)cc1)NC(=O)[C@@H](NC(=O)[C@H](CCCNC(=N)N)NC(=O)[C@@H](N)CC(=O)O)C(C)C)C(=O)N[C@@H](Cc1cc[nH]n1)C(=O)N1CCC[C@H]1C(=O)N[C@@H](Cc1ccccc1)C(=O)O` (H-DRVYI[X4]PF-OH) displayed an Activity of 57%.
H-DRVYIAPF-OH returned an Activity of 0.8%.
As to H-DRVYIEPF-OH, the Activity stood at 0%.
For the compound H-DRVYIFPF-OH, the Activity was found to be 3%.
Compound H-DRVYIKPF-OH displayed an Activity of 0.1%.
Regarding H-DRVYILPF-OH, the Activity was 0.02%.
H-DRVYIMPF-OH had an Activity of 0.2%.
In the case of H-DRVYIRPF-OH, the Activity is 0.01%.

Source of the values: ChEMBL document CHEMBL3244319, “Angiotensin II analogues. 14. Roles of the imidazole nitrogens of position-6 histidine in pressor activity” (1979).
